Reference: ChEMBL document CHEMBL1139327, “Synthesis and biological properties of Pachastrissamine (jaspine B) and diastereoisomeric jaspines” (2009)
Activity calls are given as the source filed them. The calls are words filed in the database; no cut-off is given here.

Columns and labels:
[1] = system: A549; experiment: Cytotoxicity against human A549 cells after 24 hrs by MTT assay; assay type: functional; details: A549, 24 h, read-out: LD50 (the source's name)
In short: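 Human alveolar epithelial A549 cells (ATCC) grown in HAM F12 with glutamine plus 10% FBS at 37 °C, 5% CO2. Seeded at 10^5 cells/well; after 24 h, medium renewed and compounds (ethanol stocks; vehicle control 0.1% ethanol) added to final 0.02–400 µM for 24 h. Viable cells by MTT; LD50 from concentration–response; means of three independent experiments with triplicates.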

[2] = system: A549; experiment: Cytotoxicity against human A549 cells assessed as PI positive cells after 24 hrs by flow cytometry; assay type: functional, cell-based
In short: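 A549 cells exposed 24 h to a range of compound concentrations, harvested by brief trypsinization, double-stained with Alexa Fluor 488 annexin V and propidium iodide, analysed by flow cytometry; percentage of cells positive for annexin V, PI or both scored against untreated control.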

[3] = system: A549; experiment: Cytotoxicity against human A549 cells after 24 hrs by MTT assay in presence of 3-methyladenine; assay type: functional
In short: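 A549 (HAM F12/glutamine, 10% FBS, 37 °C, 5% CO2) pretreated 2 weeks with 10 mM 3-MA in flask, medium changed every 2 days. Then 10^5 cells/well seeded in medium with 3-MA plus compounds at 0.02–400 μM final (ethanol vehicle, 0.1%), 24 h. Viability by MTT, LD50 derived. Means SD, three independent experiments, triplicates.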

[4] = system: A549; experiment: Induction of 3-methyladenine-inhibited autophagy in human A549 cells assessed as increase in ceramide levels
[5] = system: A549; experiment: Cytotoxicity against human A549 cells after 24 hrs by MTT assay in absence of 3-methyladenine; assay type: functional
In short: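 A549 (ATCC) grown in HAM F12 with glutamine + 10% FBS, 37 °C, 5% CO2. Seeded 10^5 cells/well, medium renewed after 24 h, then exposed 24 h to 0.02–400 μM final (ethanol stock; 0.1% ethanol vehicle control). Viable cells by MTT; LD50 taken from curves. Means SD, three independent experiments in triplicate.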

SMILES: CCCCCCCCCCCCCC[C@@H]1OC[C@H](N)[C@H]1O
- CC50 [1]: 1500 nM
- Activity [2]: Dose-dependent effect
- Activity [3]: inactive

SMILES: CCCCCCCCCCCCCC[C@H]1OC[C@H](N)[C@@H]1O [2-EPI JASPINE B]
- CC50 [1]: 1250 nM
- Activity [2]: Dose-dependent effect
- Activity [3]: inactive

SMILES: CCCCCCCCCCCCCC[C@H]1OC[C@H](N)[C@H]1O
- CC50 [1]: 2500 nM
- Activity [2]: Dose-dependent effect
- Activity [3]: inactive

SMILES: CCCCCCCCCCCCCC[C@@H]1OC[C@H](N)[C@@H]1O [PACHASTRISSAMINE]
- CC50 [1]: 130 nM
- Activity [2]: Dose-dependent effect
- Activity [3]: inactive
- Activity [4]: Dose-dependent effect

SMILES: CCCCCCCCCCCCCC[C@H](O)[C@@H](O)[C@@H](N)CO
- Activity [3]: 29.4 µM
- Activity [5]: 28.2 µM
